Test results from PubChem BioAssay AID463210 (The Scripps Research Institute Molecular Screening Center, 2010).
Out of some 330,000 compounds screened, about 300 (0.091%) were called active. The entries come from a sample that favours actives as a whole. A number with no mark means an inactive call.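 The calls were made as follows: active = percent activation above the screen-wide mean plus 3 SD (cut at about 25% in these data); inactive = the rest.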

Biological target: Caspase-7 (Homo sapiens) (UniProt P55210)
Test: activation of procaspase-7 enzyme – biochemical, absorbance, HTS, human, counter-screen for procaspase-3 activator project, primary screen (AID 463210)
Conditions: recombinant procaspase-7, Ac-DEVD-pNA absorbance 405 nm; at 8.5 µM; hits give high values; D23A/D198A/D206A triple mutant, cannot self-cleave; scale: DMSO 0, 5 µM enzyme 100
Procedure, shortened: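 Replicates: singlicate. Assay system: Procaspase-7 triple mutant (PC-7 D3A). Signal: 405 nm absorbance of p-nitroaniline. Times: 1 h preincubation, 2 h reaction. Buffer or medium: Zinc-free HEPES pH 7.4 with 300 mM NaCl, 0.01% Triton X-100. Also added: DEVD-pNA substrate. Benchmarks: DMSO wells as 0%, DMSO with 5 µM added PC-7 as 100%.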

Sequence of Caspase-7 (Homo sapiens) (P55210 whole entry D23A/D198A/D206A): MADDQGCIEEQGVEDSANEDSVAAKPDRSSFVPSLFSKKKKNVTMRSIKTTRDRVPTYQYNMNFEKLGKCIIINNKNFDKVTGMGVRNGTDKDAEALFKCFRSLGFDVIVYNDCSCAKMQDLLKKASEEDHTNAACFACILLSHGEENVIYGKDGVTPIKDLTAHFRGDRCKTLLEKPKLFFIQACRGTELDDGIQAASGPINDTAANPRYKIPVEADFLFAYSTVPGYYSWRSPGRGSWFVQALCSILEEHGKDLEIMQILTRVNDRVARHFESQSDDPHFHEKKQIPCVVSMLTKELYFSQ

Structure (SMILES) | activation
CCCNC(=S)N1CCCC(c2nc3ccccc3[nH]2)C1 (stereo not given) | 6.91%
CC1=NN(C(N)=S)C(=O)C1N=Nc1cc(Cl)ccc1Cl (stereo not given) | 42% (active)
Cc1cc(Cl)c2oc(C(=O)N3CCC(O)(c4ccccc4)CC3)c(C)c2c1 | -0.4%
Cn1cnnc1Sc1ccc(S(C)(=O)=O)cc1[N+](=O)[O-] | 6.34%
O=C(Cc1ccccc1F)NC1CCSc2ccccc21 (stereo not given) | -1.51%
COc1ccc(Nc2ncnc3ccc(Br)cc23)c(OC)c1 | -0.33%
COCC1CCCN(C(=O)c2ccc3oc(C(C)C)nc3c2)C1 (stereo not given) | -9.62%
COc1cccc2cc(C(C)N(CCCN3CCOCC3)C(=O)Nc3ccc(Cl)cc3)oc12 (stereo not given) | 3.94%
COc1ccccc1N=Cc1c(O)c2ccccc2oc1=O | 50.8% (active)
CCCS(=O)(=O)N1CCC(C(=O)NCCc2ccc(OC)c(OC)c2)CC1 | 5.54%
CC(=O)Oc1ccc2c(C)c(CC(C)O)c(=O)oc2c1 (stereo not given) | 29.6% (active)
COc1ccc(CN(C)Cc2nc3cc(OC)c(OC)cc3c(=O)[nH]2)c(OC)c1 | 4.38%
Oc1ccc(-c2onc3ccc(Cl)cc23)cc1 | -16.8%
CC1CCN(C(=O)Cn2nnnc2CN2CCOCC2)CC1 | 0.88%
S=C(Nc1ccc(Br)cc1)NC1CCN(Cc2ccccc2)CC1 | -4.11%
COc1ccc(N2CCN(C(=O)Cn3cnc4sc(C)c(S(=O)(=O)N5CCOCC5)c4c3=O)CC2)cc1 | 7.13%
COc1cccc(NC(=O)Cn2c3ccccc3c3nc4n(c(=O)c32)CCS4)c1 | 9.71%
Cc1ccccc1N(C(=O)CNC(=O)c1cccs1)C(C(=O)NC1CCCC1)c1ccncc1 (stereo not given) | 2.19%
COc1ccc(/C=N/Nc2nc3ccccc3c(=O)[nH]2)cc1 | 28.9% (active)
Cc1ccc(-c2csc(N3CCN(c4cc5c(cc4Cl)nc(-c4ccncc4)n5CCOCCO)CC3)n2)cc1 | 1.55%
COc1ccccc1N1CCN(c2nc(C)cc(=O)[nH]2)CC1 | 14.3%
Nc1c(-c2cccc(Cl)c2)cnn1-c1cccc([N+](=O)[O-])c1 | -13%
CC(C)C1Nc2c(C(=O)O)cccc2C(Nc2ccccc2C(=O)O)C1(C)C (stereo not given) | -0.22%

Structure (SMILES) | activation
CCOc1cc(C(=O)N2CCc3cc(OC)c(OC)cc3C2)ccc1OC(F)F | 10.5%
Cc1ccc2nsnc2c1S(=O)(=O)N1CCCC1C(=O)O (stereo not given) | 8.06%
COc1ccccc1N1CCN(C(=O)c2cn(-c3ccccc3)nc2-c2cccnc2)CC1 | 6.33%
CCn1c(N)c(Br)c(=O)[nH]c1=O | 12.7%
CCOc1cc(C(=O)OCC(=O)Nc2cccc(C)c2)ccc1OCC(=O)N1CCOCC1 | 15.3%
CC(C)(C)c1ccc(/C=C2\Oc3c(ccc(O)c3CN3CCN(CCO)CC3)C2=O)cc1 | -5.14%
COc1ccc(N2CCN(S(=O)(=O)c3cc4c5c(c3)C(C)C(=O)N5CCC4)CC2)cc1 (stereo not given) | 4.7%
CSCCC(NS(=O)(=O)c1ccc(C)cc1)C(=O)N1CCCC1 (stereo not given) | 0.13%
CN(C)CCCSc1ccccc1NC(=O)/C=C/c1ccccc1 | 10.4%
O=S(=O)(Cc1noc(-c2ccc(OC(F)(F)F)cc2)n1)c1ccc(F)cc1 | 10.7%
COc1ccc(C(O)(C2CCCCC2)C(CN2CCCC2)c2ccccc2)cc1 (stereo not given) | 0.02%
COC(=O)Cc1c(C)c2ccc(OCC(=O)NCc3ccc4c(c3)OCO4)cc2oc1=O | 13.2%
Cn1nc(C(F)(F)F)c(-c2ccc(F)cc2)c1NC(=O)CSCC(=O)O | 3.17%
Cn1c(CCCOc2ccc(Cl)cc2Cl)n[nH]c1=S | -19.3%
CCCCS(=O)c1snnc1C (stereo not given) | -3.16%
O=C(NC1CCCC1)C(c1ccco1)N(C(=O)c1csnn1)c1ccccc1 (stereo not given) | 6.3%
Cc1ccc2c(C)c(C(=O)N3CCN(c4ccncc4)CC3)oc2c1C | 0%
CCOC(=O)C1(CCOC)CCN(Cc2cc3ccccc3s2)CC1 | 31.9% (active)
CC(OC(=O)c1ccc2noc(-c3ccccc3)c2c1)C(N)=O (stereo not given) | -10.9%
CCN(CC)c1ccc(C(=O)Nn2c(C)nc3ccccc3c2=O)cc1 | -1.52%
COc1ccc(/C=N/Nc2nc(-c3ccc(C)cc3)c(C#N)c(=O)[nH]2)cc1 | 1.13%
O=C1OCCN1C(=O)[C@H]1[C@H](c2ccc(Cl)cc2)C(c2cccc(Cl)c2)=NN1c1ccc(Br)cc1 | 10.5%
CCn1c(O)c2ccc(C(=O)N=NC(=O)c3cccnc3)cc2c1O | -2.1%

Structure (SMILES) | activation
Cc1ccc(S(=O)(=O)N2CCC3(CC2)OCCO3)c(C)c1 | 7.32%
Cc1ccc(S(=O)(=O)N2CCC(C(=O)N[C@@H](C)C(=O)NCc3ccco3)CC2)cc1 | -5.6%
COc1ccc(-c2onc3ccc(C(C)=O)cc23)cc1 | 68.7% (active)
COc1ccc(OC)c(S(=O)(=O)Nc2cccc(-c3ccc4nncn4n3)c2)c1 | 5.81%
CC(NC(=O)COc1ccc(-c2ccccc2)cc1)C1CCCO1 (stereo not given) | -7.63%
COc1ccc(C2=NS(=O)(=O)N(C)C(C(=O)N(C)Cc3ccccc3)=C2)cc1 | 1.33%
CCOC(=O)c1cccc(NC(=O)c2ccc(F)cc2F)c1 | -3.97%
O=C(O)c1cc(S(=O)(=O)NC2CCCc3ccccc32)ccc1O (stereo not given) | -8.22%
COc1ccc(COCCN2CCN(S(=O)(=O)c3ccccc3)CCC2=O)cc1 | -12.7%
O=c1c2ccccc2ccc2ccc(P(=O)(O)O)cc12 | 4.72%
Cc1cccc(-n2c(SCC(=O)Nc3cccc(S(=O)(=O)NC4=NCCCCC4)c3)nc3ccccc3c2=O)c1C | -0.51%
Cc1[nH]n(C(N)=S)c(=O)c1N=Nc1ccc(Cl)cc1Cl | -4.08%
COc1ccc(S(=O)(=O)NCC2CCCN(C(=O)c3occc3C)C2)cc1 (stereo not given) | -3.49%
CCc1nnc(NC(=O)[C@@H](NC(=O)c2cccc(C)c2)C(C)C)s1 | -9.68%
CC1(C)Cc2c(C#N)c(SCc3nc4ccccc4[nH]3)nc(N3CCOCC3)c2CO1 | 33% (active)
O=c1cc(CO)oc(C(Nc2cccc(C(F)(F)F)c2)c2ccccn2)c1O (stereo not given) | -8.69%
COc1ccccc1CNC(=O)COC(=O)CNS(=O)(=O)c1ccc(NC(C)=O)cc1 | 7.44%
COc1ccc(-n2cc(CNC3CCOCC3)c(-c3cccc(F)c3)n2)cc1 | -1.78%
COc1ccccc1N=C(C)C1=C(O)COC1=O | 0.79%
COc1cc(OC)cc(C(=O)NC2CCN(C(=O)N3c4ccccc4Sc4ccccc43)CC2)c1 | 2.43%
CC(C)CN1CCNC(=O)C1CC(=O)N(C)CC1CCOCC1 (stereo not given) | -1.75%
CN(CC(=O)Nc1ccccc1Cl)C(=O)COc1cccc2c1OC(C)(C)C2 | -0.56%
COC(=O)/C=C(\Oc1ccccc1)C1(O)CCCCC1 | 7.7%

Structure (SMILES) | activation
Cc1coc2c1c(C)cc1oc(=O)c(CC(=O)NCC(=O)N[C@H](C(=O)O)C(C)C)c(C)c12 | -1.78%
CCCCCc1nnc(NC(=O)c2ccc(=O)n(C)n2)s1 | 9.59%
CCOC(=O)[C@@H]1[C@H]2COc3cc(OC)ccc3[C@@H]2N2C(=O)N(c3cccc(C)c3)C(=O)[C@@]12C | -1.89%
CC1(C)C(C=C(Cl)Cl)C1C(=O)NC(O)C(=O)c1ccccc1 (stereo not given) | 6.56%
CC(C(=O)NCC1CCCCC1)N(C)Cc1cccc(Cl)c1 (stereo not given) | -2.02%
COC(=O)c1ccc(NS(=O)(=O)c2cc3c4c(c2)C(C)C(=O)N4CCC3)cc1 (stereo not given) | 8.38%
COc1ccc(/C=N/Nc2ccccc2C(=O)O)cc1 | -19.5%
COc1ccc(C(CC(=O)N2CCN(c3ccccc3)CC2)c2c(O)cc(OC)cc2OC)cc1 (stereo not given) | 5.61%
COc1ccc(Nc2ncnc3sc(C)cc23)cc1 | 4.02%
CCN(CCNC(=O)C1=C(C)C(=O)OC12CCC(C)CC2)c1ccccc1 (stereo not given) | -6.83%
O=C(c1cccc(-n2cccc2)c1)N1CCN(S(=O)(=O)c2ccc(F)cc2)CC1 | 3.36%
O=[N+]([O-])c1cc(Cl)cc(/C=N/NC(=S)Nc2cc(S(=O)(=O)N3CCOCC3)ccc2Cl)c1O | -6.79%
COC(=O)c1ccc(CN2CCN(CCCc3ccccc3)C(CCO)C2)cc1 (stereo not given) | 2.25%
COc1ccc(CNS(=O)(=O)c2cc(-c3cc(C)no3)ccc2C(C)C)cc1 | 7.17%
CCCCCCCCCCOC(=O)Cn1c(COc2ccc(C)cc2)[n+](C)c2ccccc21 | 0.03%
COc1ccc(OCc2cc(C(=O)N3CCCC3)no2)c2ccccc12 | -1.07%
CC(C(=O)N1CCN(c2ccccc2F)CC1)c1ccc([N+](=O)[O-])cc1 (stereo not given) | -5.29%
CCCCNS(=O)(=O)c1ccc2nc(SCC(=O)Nc3cc(C)cc(C)c3)[nH]c2c1 | 7.82%
O=C(NC1CCCC1)C(NS(=O)(=O)c1ccc(Br)s1)c1ccccc1 (stereo not given) | -4.82%
CN=C1SC(CC(=O)Nc2ccc(C(=O)O)cc2)C(=O)N1C (stereo not given) | 1.33%
NS(=O)(=O)c1ccc(CCNC(=O)COC(=O)COc2cccc(C(F)(F)F)c2)cc1 | -7.58%
